Data reported in PMC4257110 (International Journal of Nanomedicine, 2014).
In brackets after ≈: the same amount, converted by molar mass.

Experiments:
[1] = In vitro release of TS IIA, Sal B and PNS from PLGA NPs and of free drugs; format: physicochemical; settings: saline containing 0.2% SDS, dialysis, 37°C; for released from NPs: PLGA NPs loaded with TS IIA, Sal B, PNS, within 72 hours; for free drug released: free drugs (control), first 6 hours
In short: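 Dialysis release: a sealed bag with sample dispersed in 2.0 mL saline plus 0.2% (w/v) SDS was immersed in 30 mL of the same medium at 37°C with horizontal shaking at 100 rpm. 1 mL of medium was withdrawn at set intervals and drug content measured by HPLC.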

[2] = Pharmacokinetics of TS IIA, Sal B and PNS; format: in vivo, guinea pigs; settings: RW administration, NPs versus compound solution, not dose-normalised
In short: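 Guinea pigs (250–300 g; 78, two groups) received round-window dosing of loaded PLGA NPs (12.43 μg/kg TS IIA, 766.38 μg/kg Sal B, 1.05/2.08/2.31 mg/kg R1/Rg1/Rb1) or solution in ethanol/glycerol/PEG 400 2:1:2 (0.73, 8, 3.13/4.38/3.82 mg/kg); saline blank. At 0.17–36 h under anesthesia, perilymph was drawn through the RWM and plasma taken from cardiac blood. Acetic ether (TS IIA, Sal B) or methanol (PNS) extraction, HPLC; n=3.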

[3] = format: physicochemical; settings: PLGA NPs loaded with TS IIA, Sal B, PNS; PLGA L:G 50:50; RP-HPLC
In short: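 Free drug: a dialysis bag (8–14 kDa cutoff) holding 2 mL saline with 0.2% SDS was placed in 25 mL nanosuspension for 12 h, and the bag contents were assayed by HPLC. Total drug: 1 mL nanosuspension dissolved in acetonitrile, extracted with methanol, 0.22-μm filtered. C18 column, 25°C, acetonitrile/0.05% phosphoric acid gradient, 1.0 mL/min, 203 nm (PNS) or 280 nm (TS IIA, Sal B). EE calculated from free and total drug.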

[4] = Maximum solubility in mixed solvents; format: physicochemical; settings: mixed solvents (ethanol/glycerol/PEG 400 = 2:1:2), organic solvent or mixture
[5] = format: in vivo, guinea pigs
[6] = In vitro release of coumarin-6 from PLGA NPs; format: physicochemical; settings: PBS (pH 7.4), 72 hours, 37°C
In short: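 A dialysis bag holding 3.0 mL nanosuspension plus 2.0 mL PBS pH 7.4 sat in 15 mL PBS pH 7.4 at 37°C, stirred at 100 rpm. At set time points 1 mL of medium was withdrawn and replaced with fresh medium, and coumarin-6 was quantified by HPLC.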

[7] = PL, guinea pigs, RW administration, NPs versus solution

Row | Compound | released from NPs [1] | free drug released [1] [%] | AUC0–t in the PL, NPs greater compared with compound solution [2] [fold] | Cmax in the PL, NPs higher compared with compound solution [2] [fold] | entrapment efficiency of the NPs [3] [%] | solubility [4] [µg/mL] | AUC0–t in PL, NPs higher than coumarin-6 solution [5, 7] [fold] | Cmax in PL, NPs higher than coumarin-6 solution [5, 7] [fold] | time up to which coumarin-6 was found in the PL ([5]; RW administration of coumarin-6 NPs) | time after which no coumarin-6 was detected in PL ([5]; RW administration of coumarin-6 solution) [h] | coumarin-6 detected in the plasma ([5]; plasma of several guinea pigs, RW administration of coumarin-6 NPs or solution) | in vitro cumulative release of coumarin-6 from the NPs [6] [%]
1 | CC(C)=CCC[C@](C)(O[C@@H]1O[C@H](CO)[C@@H](O)[C@H](O)[C@H]1O)[C@H]1CC[C@]2(C)[C@@H]1[C@H](O)C[C@@H]1[C@@]3(C)CC[C@H](O)C(C)(C)[C@@H]3[C@@H](O[C@@H]3O[C@H](CO)[C@@H](O)[C@H](O)[C@H]3O[C@@H]3OC[C@@H](O)[C@H](O)[C@H]3O)C[C@]12C [R1, notoginsenoside R1] | completely released | > 79 | 4.0 | 14.4 | 37.87 | – | – | – | – | – | – | –
2 | CC(C)=CCC[C@](C)(O[C@@H]1O[C@H](CO[C@@H]2O[C@H](CO)[C@@H](O)[C@H](O)[C@H]2O)[C@@H](O)[C@H](O)[C@H]1O)[C@H]1CC[C@]2(C)[C@@H]1[C@H](O)C[C@@H]1[C@@]3(C)CC[C@H](O[C@@H]4O[C@H](CO)[C@@H](O)[C@H](O)[C@H]4O[C@@H]4O[C@H](CO)[C@@H](O)[C@H](O)[C@H]4O)C(C)(C)[C@@H]3CC[C@]12C [Rb1, ginsenoside Rb1] | 76.0% | > 79 | 7.1 | 16.7 | 93.56 | – | – | – | – | – | – | –
3 | CC(C)=CCC[C@](C)(O[C@@H]1O[C@H](CO)[C@@H](O)[C@H](O)[C@H]1O)[C@H]1CC[C@]2(C)[C@@H]1[C@H](O)C[C@@H]1[C@@]3(C)CC[C@H](O)C(C)(C)[C@@H]3[C@@H](O[C@@H]3O[C@H](CO)[C@@H](O)[C@H](O)[C@H]3O)C[C@]12C [Rg1, ginsenoside Rg1] | 76.2% | > 79 | 3.1 | 10.0 | 44.98 | – | – | – | – | – | – | –
4 | Cc1coc2c1C(=O)C(=O)c1c-2ccc2c1CCCC2(C)C [TS IIA, tanshinone IIA] | 23.6% | > 79 | – | – | 91.81 | 1830 (≈ 6.22 mM) | – | – | – | – | – | –
5 | CCN(CC)c1ccc2cc(-c3nc4ccccc4s3)c(=O)oc2c1 [coumarin-6] | – | – | – | – | – | – | 4.7 | 10.9 | up to 96 hours | 36 | An infinitesimal amount | < 2
6 | salvianolic acid B [Sal B] | 93.0% | > 79 | – | – | 92.88 | – | – | – | – | – | – | –
